Measurements published in ChEMBL document CHEMBL1126882, “Orally active central dopamine and serotonin receptor ligands: 5-, 6-, 7-, and 8-[[trifluoromethyl)sulfonyl]oxy]-2-(di-n-propylamino)tetralins and the formation of active metabolites in vivo” (J Med Chem, 1993).
Active and inactive are the calls of the source. The calls are words filed in the database; no cut-off is given here.

Experiments:
[1] = biological target: T1, Dopamine receptor (Rattus norvegicus) (UniProt P25115+P19020+P30729+P18901+P61169); assay: Effective dose for half-maximal decrease in the accumulation of DOPA in reserpinized rat brain limbic area by sc administration; partial response at the highest dose tested; assay type: functional, organism-based
Summary of the method: (§1)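 Male Sprague-Dawley rats (200-300 g) got reserpine 5 mg/kg sc 18 h before. The test drug (saline) was given sc or po (po rats fasted 18 h), with NSD 1015, 30 min before decapitation. DOPA and 5-HTP in limbic, striatal and hemispheral tissue were measured by HPLC-ED. ED50 (half-maximal decrease) was taken from 4-6-dose curves, with deviation estimated graphically from SEM.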

[2] = tested on: Rattus norvegicus; assay: post-synaptic agonistic effects by increase in locomotor activity at the dose of 50 umol/kg, sc in reserpinized rat (p<0.005); assay type: functional
[3] = species on record: Rattus norvegicus; assay: 5-HT behavioral syndrome was determined by observing flat body posture and forepaw threading in rat.++ indicates […] intensity of behavioral effect; assay type: functional, organism-based
Summary of the method: (§2)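 Male Sprague-Dawley rats (200-300 g) given reserpine 5 mg/kg sc in the neck 18 h before testing. The test compound, in 0.9% saline, was given sc in the neck (n = 4-5). Rats were placed singly in photocell motility meters right after dosing. Counts were recorded over 30 min, alongside gross behavioural observation of 5-HT and DA signs. Statistics: ANOVA with Fischer's PLSD versus reserpine controls.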

[4] = biological target: T2, D(2) dopamine receptor (Rattus norvegicus, UniProt P61169); assay: Binding affinity against dopamine receptor D2 in rat brain tissue using [3H]spiperone; assay type: tissue-based
Summary of the method: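 Rat striatal membranes were prepared in 50 mM potassium phosphate (pH 7.4). They were incubated with 0.5 nM [3H]spiperone (3 mg original tissue) for 10 min at 37 °C. Specific binding was defined with 10 μM 6,7-ADTN. Six drug concentrations (10⁻⁴-10⁻⁹ M) were tested, in triplicate or in a single experiment.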

[5] = (§3) Effective dose for half-maximal decrease in the accumulation of 5-hydroxytryptophan (5-HTP) in reserpinized rat brain limbic area by sc administration; assay type: functional; summary of the method: as §1
[6] = (§4) Effective dose for half-maximal decrease in the accumulation of 5-hydroxytryptophan (5-HTP) in reserpinized rat brain hemispheral area by sc administration; assay type: functional; summary of the method: as §1
[7] = biological target: T1, Dopamine receptor (Rattus norvegicus); assay: Effective dose for half-maximal decrease in the accumulation of DOPA in reserpinized rat brain hemispheral area by sc administration; partial response at the highest dose tested; assay type: functional, organism-based; summary of the method: as §1
[8] = biological target: T1, Dopamine receptor (Rattus norvegicus); assay: Effective dose for half-maximal decrease in the accumulation of DOPA in reserpinized rat brain striatal area by sc administration; partial response at the highest dose tested; assay type: functional, organism-based; summary of the method: as §1
[9] = (§5) Effective dose for half-maximal decrease in the accumulation of 5-hydroxytryptophan (5-HTP) in reserpinized rat brain striatal area by sc administration; assay type: functional; summary of the method: as §1
[10] = biological target: T3, 5-hydroxytryptamine receptor 1A (Rattus norvegicus, UniProt P19327); assay: Binding affinity against 5-hydroxytryptamine 1A receptor in homogenated rat brain tissue, using by [3H]8-OH-DPAT as radioligand; assay type: tissue-based
T3 sequence (P19327 whole entry): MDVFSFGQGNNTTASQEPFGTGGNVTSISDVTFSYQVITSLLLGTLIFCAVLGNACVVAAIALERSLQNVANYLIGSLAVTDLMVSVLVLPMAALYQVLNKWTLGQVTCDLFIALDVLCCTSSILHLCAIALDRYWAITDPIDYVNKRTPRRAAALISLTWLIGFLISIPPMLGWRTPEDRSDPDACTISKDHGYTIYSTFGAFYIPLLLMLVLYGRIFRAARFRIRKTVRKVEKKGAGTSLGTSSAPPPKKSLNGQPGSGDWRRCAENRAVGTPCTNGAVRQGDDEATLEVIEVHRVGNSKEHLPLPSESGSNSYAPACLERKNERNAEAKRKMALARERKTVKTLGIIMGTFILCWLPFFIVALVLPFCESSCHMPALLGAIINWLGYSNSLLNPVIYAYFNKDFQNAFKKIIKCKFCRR
Summary of the method: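 Rat brain homogenate was washed and preincubated in 50 mM Tris (pH 8.0) containing NaCl, CaCl2 and MgCl2, plus 10 μM pargyline. Nonspecific binding was defined with 10 μM 5-HT. Six drug concentrations (10⁻⁴-10⁻⁹ M) were tested, triplicate or single run. IC50 came from a semilog plot with linear regression.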

[11] = tested on: Rattus norvegicus; assay: Effective dose for half-maximal decrease in the accumulation of DOPA in reserpinized rat brain striatal area by po administration; Partial response at the highest dose tested; assay type: functional, organism-based; summary of the method: as §1
[12] = tested on: Rattus norvegicus; assay: Effective dose for half-maximal decrease in the accumulation of DOPA in reserpinized rat brain limbic area by po administration; Partial response at the highest dose tested; assay type: functional, organism-based; summary of the method: as §1
[13] = Half-lives were estimated from the elimination phase of the blood conc-time curve after oral administration; assay type: ADME, organism-based; settings: whole blood
Summary of the method: (§6)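 Male Sprague-Dawley rats (300 g) with arterial catheters were dosed 24 h after surgery. Doses: 40 μmol/kg po by gavage and 5 μmol/kg iv, or 20 po and 1 iv. Po rats were fasted 18 h. Blood was sampled from 5 min to 12 h and measured by GC-MS after extraction at pH 11 against an internal standard, samples in duplicate. AUC po/iv came from n = 4 per route. Half-life was read graphically from the oral elimination phase.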

[14] = tested on: Rattus norvegicus; assay: Effective dose for half-maximal decrease in the accumulation of DOPA in reserpinized rat brain limbic area by sc administration; Inactive; assay type: functional, organism-based; summary of the method: as §1
[15] = tested on: Rattus norvegicus; assay: post-synaptic agonistic effects by increase in locomotor activity at the dose of 0.2 umol/kg, sc in reserpinized rat (p<0.005); assay type: functional; summary of the method: as §2
[16] = tested on: Rattus norvegicus; assay: Effective dose for half-maximal decrease in the accumulation of DOPA in reserpinized rat brain striatal area by sc administration; Inactive; assay type: functional, organism-based; summary of the method: as §1
[17] = tested on: Rattus norvegicus; assay: (§7) Effective dose for half-maximal decrease in the accumulation of 5-hydroxytryptophan (5-HTP) in reserpinized rat brain hemispheral area by po administration; assay type: functional; summary of the method: as §1
[18] = tested on: Rattus norvegicus; assay: (§8) Effective dose for half-maximal decrease in the accumulation of 5-hydroxytryptophan (5-HTP) in reserpinized rat brain striatal area by po administration; assay type: functional; summary of the method: as §1
[19] = tested on: Rattus norvegicus; assay: (§9) Effective dose for half-maximal decrease in the accumulation of DOPA in reserpinized rat brain hemispheral area by sc administration; Inactive; assay type: functional, organism-based; summary of the method: as §1
[20] = tested on: Rattus norvegicus; assay: as §3; assay type: functional; summary of the method: as §1
[21] = tested on: Rattus norvegicus; assay: as §4; assay type: functional; summary of the method: as §1
[22] = tested on: Rattus norvegicus; assay: (§10) Effective dose for half-maximal decrease in the accumulation of 5-hydroxytryptophan (5-HTP) in reserpinized rat brain limbic area by po administration; assay type: functional; summary of the method: as §1
[23] = tested on: Rattus norvegicus; assay: as §5; assay type: functional; summary of the method: as §1
[24] = species on record: Rattus norvegicus; assay: DA agonist induced behavior was charecterised by increased locomotion, sniffing and licking.+ indicates low intensity of behavioral effect; assay type: functional, organism-based; summary of the method: as §2
[25] = biological target: T1, Dopamine receptor (Rattus norvegicus); assay: Effective dose for half-maximal decrease in the accumulation of DOPA in reserpinized rat brain striatal area by po administration; partial response at the highest dose tested; assay type: functional, organism-based; summary of the method: as §1
[26] = Area under curve ratio was determined (po/iv); assay type: functional; summary of the method: as §6
[27] = biological target: T1, Dopamine receptor (Rattus norvegicus); assay: Effective dose for half-maximal decrease in the accumulation of DOPA in reserpinized rat brain limbic area by po administration; partial response at the highest dose tested; assay type: functional, organism-based; summary of the method: as §1
[28] = as §7; assay type: functional; summary of the method: as §1
[29] = biological target: T1, Dopamine receptor (Rattus norvegicus); assay: Effective dose for half-maximal decrease in the accumulation of DOPA in reserpinized rat brain hemispheral area by po administration; assay type: functional, organism-based; summary of the method: as §1
[30] = as §8; assay type: functional; summary of the method: as §1
[31] = biological target: T1, Dopamine receptor (Rattus norvegicus); assay: as §9; assay type: functional, organism-based; summary of the method: as §1
[32] = as §10; assay type: functional; summary of the method: as §1
[33] = tested on: Rattus norvegicus; assay: Effective dose for half-maximal decrease in the accumulation of 5-hydroxytryptophan (5-HTP) in reserpinized rat brain striatal area by sc administration; partial response at the highest dose tested; assay type: functional, organism-based; summary of the method: as §1
[34] = tested on: Rattus norvegicus; assay: Effective dose for half-maximal decrease in the accumulation of 5-hydroxytryptophan (5-HTP) in reserpinized rat brain limbic area by sc administration; partial response at the highest dose tested; assay type: functional, organism-based; summary of the method: as §1
[35] = tested on: Rattus norvegicus; assay: Effective dose for half-maximal decrease in the accumulation of 5-hydroxytryptophan (5-HTP) in reserpinized rat brain hemispheral area by sc administration; Inactive; assay type: functional, organism-based; summary of the method: as §1
[36] = biological target: T1, Dopamine receptor (Rattus norvegicus); assay: Effective dose for half-maximal decrease in the accumulation of DOPA in reserpinized rat brain limbic area by sc administration; assay type: functional, organism-based; summary of the method: as §1
[37] = biological target: T2, D(2) dopamine receptor; assay: Binding affinity against dopamine receptor D2 in homogenated rat brain tissue, using by ([3H]N00437) as radioligand; assay type: tissue-based
Summary of the method: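 Striata from male Wistar rats were washed in Tris (pH 7.5) containing EDTA, KCl and CaCl2. Tissue (1.25 mg original) was incubated with 0.2 nM [3H]-N-0437 (final) for 90 min at 25 °C, then filtered and counted by scintillation. Nonspecific binding was defined with 1 μM 6,7-ADTN. IC50 was read from a hand-fitted sigmoid curve, in triplicate.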

[38] = biological target: T1, Dopamine receptor (Rattus norvegicus); assay: Effective dose for half-maximal decrease in the accumulation of DOPA in reserpinized rat brain striatal area by sc administration; assay type: functional, organism-based; summary of the method: as §1

T2 sequence (P61169 whole entry): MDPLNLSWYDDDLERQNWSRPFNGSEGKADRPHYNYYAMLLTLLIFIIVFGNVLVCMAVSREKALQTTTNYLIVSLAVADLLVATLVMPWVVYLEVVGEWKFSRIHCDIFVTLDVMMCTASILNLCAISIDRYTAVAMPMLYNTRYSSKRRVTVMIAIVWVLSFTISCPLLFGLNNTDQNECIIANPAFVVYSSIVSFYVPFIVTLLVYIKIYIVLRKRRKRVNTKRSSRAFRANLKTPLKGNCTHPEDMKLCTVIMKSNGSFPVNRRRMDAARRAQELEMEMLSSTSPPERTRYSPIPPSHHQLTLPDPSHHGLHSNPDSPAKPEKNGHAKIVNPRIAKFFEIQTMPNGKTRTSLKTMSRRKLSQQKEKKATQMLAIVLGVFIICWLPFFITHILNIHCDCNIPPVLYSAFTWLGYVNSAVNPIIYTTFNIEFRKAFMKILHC

Structure (SMILES) | ED50 [1] | Counts/30 [2] | Ki [4] | ED50 [5] | ED50 [6] | ED50 [7] | ED50 [8] | ED50 [9] | Ki [10] | ED50 [31] | ED50 [34] | also measured
CCCNC1CCc2cccc(OS(=O)(=O)C(F)(F)F)c2C1 (configuration not stated) | Weak activity | 120 min | 1360 nM | 1.2 µmol/kg | 1.1 µmol/kg | Weak activity | Weak activity | 0.8 µmol/kg | 3.8 nM |  |  | Behavioral syndrome [3]: Active
CCCN(CCC)C1CCc2cccc(O)c2C1 (configuration not stated) [8-OH-DPAT] |  |  |  |  |  |  |  |  |  |  |  | ED50 [11]: Weak activity; ED50 [12]: Weak activity; half-life ([13]; rat): 1.2 h; ED50 [14]: inactive; Counts/30 [15]: 66 counts/30 min; ED50 [16]: inactive; ED50 [17]: 7.6 µmol/kg; ED50 [18]: 7.9 µmol/kg; ED50 [19]: inactive; ED50 [20]: 0.05 µmol/kg; ED50 [21]: 0.07 µmol/kg; ED50 [22]: 3 µmol/kg; ED50 [23]: 0.04 µmol/kg
CCCN(CCC)C1CCc2cccc(OS(=O)(=O)C(F)(F)F)c2C1 (configuration not stated) | Weak activity | 110 min | 670 nM | 5.9 µmol/kg | 10 µmol/kg |  | Weak activity | 15 µmol/kg | 9.6 nM | inactive |  | Behavioral syndrome [24]: Partially active; ED50 [25]: Weak activity; half-life [13]: 1.5 h; Ratio [26]: 11.2; ED50 [27]: Weak activity; ED50 [28]: 1.2 µmol/kg; ED50 [29]: 30 µmol/kg; ED50 [30]: 1.5 µmol/kg; ED50 [32]: 1.2 µmol/kg
CCCN(CCC)C1CCc2ccc(OC)cc2C1 (configuration not stated) | Weak activity |  |  |  |  |  | Weak activity |  |  | inactive | Weak activity | ED50 [33]: Weak activity; ED50 [35]: inactive
CCCN(CCC)C1CCc2ccc(OS(=O)(=O)C(F)(F)F)cc2C1 (configuration not stated) |  | 170 min | 1300 nM |  | 27 µmol/kg | Weak activity |  | 34 µmol/kg | 360 nM |  | Weak activity | ED50 [36]: 1.6 µmol/kg; Ki [37]: 150 nM; ED50 [38]: 0.4 µmol/kg
